Experimental data as given in publication PMC5832441 (Nature, 2017).

Tests used:
[1] = system: calcitonin receptor (CTR); assay: Whole cell radioligand competition binding with 125I-sCT; set-up: species or system human; settings: competition with 125I-sCT(8-32), N130D mutant; five independent experiments
In short: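 Cos7 cells in DMEM/10% FBS, transiently transfected with PEI (DNA:PEI 1:6 in 150mM NaCl, 15 min) and seeded at 3 × 10⁴/well for 48 h at 37°C, 5% CO₂. Total binding: 0.05 nM ¹²⁵I-sCT(8-32) alone. Nonspecific binding: co-incubation with 1 μM sCT(8-32). Each experiment normalised to its own specific binding.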

[2] = system: HA-FLAG-3C-CTR-3C-8xHis CTR with Gs protein heterotrimer; assay: [35S]GTPγS binding on CTR expressed in insect cells; type: biochemical, human; settings: insect cell membranes, absence and presence of Gs heterotrimer; four independent experiments
[3] = system: calcitonin receptor (CTR); assay: cAMP accumulation in transfected COS7 or 3T3-FlpIn cells; type: cell-based, human
In short: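 COS7 or 3T3-FlpIn cells transfected with PEI (DNA:PEI 1:6 in 150mM NaCl, 15 min), plated at 3 × 10⁴/well and held 48 h at 37°C, 5% CO₂. Signals converted to cAMP using a parallel standard curve, then normalised to 100 μM forskolin within each cell line. For efficacy, Black-Leff operational model (Logτ_c) applied, corrected for cell-surface expression.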

[4] = system: calcitonin receptor (CTR); assay: ERK1/2 phosphorylation; type: cell-based, human; settings: H302A mutant, 3T3-FlpIn cells; four independent experiments in duplicate
In short: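 3T3-FlpIn cells grown in DMEM with 10% v/v FBS at 37°C. Transient transfection used PEI; DNA and PEI in 150mM NaCl were combined 1:6 and left 15 min before adding to the cell suspension. Cells were plated at 3 × 10⁴/well and held 48 h at 37°C, 5% CO₂ before the pERK1/2 AlphaScreen read.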

CTR = settings: cited from earlier work
[5] = cell surface ELISA to N-terminal epitope tag; settings: glycan lost; control: WT CTR

salmon calcitonin [sCT]
sCT affinity at N130D CTR compared to WT [1]: reduced affinity
G protein activation via GTPγS binding, sCT concentration response [2]: can robustly activate Gs
sCT-mediated cAMP efficacy at Δ414 CTR ([3]; COS7 cells, truncation after Trp413, 5 independent experiments in duplicate): no effect on receptor function
sCT potency in cAMP production at H302A CTR ([3]; H302A mutant, 3T3-FlpIn cells, four independent experiments in duplicate): reduced potency
sCT potency in cAMP accumulation at N130D CTR relative to WT ([3]; N130D mutant, five independent experiments): reduce the potency
sCT potency in phosphorylation of ERK1/2 at H302A CTR [4]: reduced potency
off-rate (CTR): very slow off-rate

B1: calcitonin receptor (CTR): N28D (protein)
parent chain: MRFTFTSRCLALFLLLNHPTPILPAFSNQTYPTIEPKPFLYVVGRKKMMDAQYKCYDRMQQLPAYQGEGPYCNRTWDGWLCWDDTPAGVLSYQFCPDYFPDFDPSEKVTKYCDEKGVWFKHPENNRTWSNYTMCNAFTPEKLKNAYVLYYLAIVGHSLSIFTLVISLGIFVFFRSLGCQRVTLHKNMFLTYILNSMIIIIHLVEVVPNGELVRRDPVSCKILHFFHQYMMACNYFWMLCEGIYLHTLIVVAVFTEKQRLRWYYLLGWGFPLVPTTIHAITRAVYFNDNCWLSVETHLLYIIHGPVMAALVVNFFFLLNIVRVLVTKMRETHEAESHMYLKAVKATMILVPLLGIQFVVFPWRPSNKMLGKIYDYVMHSLIHFQGFFVATIYCFCNNEVQTTVKRQWAQFKIQWNQRWGRRPSNRSARAAAAAAEAGDIPIYICHQELRNEPANNQGEESAEIIPLNIIEQESSA
expression_or_secretion [5]: no change

B2: calcitonin receptor (CTR): N73D (protein)
parent chain: B1 parent chain
expression_or_secretion [5]: no change

B3: calcitonin receptor (CTR): N130D (protein)
parent chain: B1 parent chain
expression_or_secretion [5]: no change

B4: calcitonin receptor (CTR): N125D (protein)
parent chain: B1 parent chain
expression_or_secretion [5]: no change
